This is an account of results in article PMC2606940 (The Journal of General Physiology, 2009).

The target of one assay is T1, CLC-0 E166A mutant (Torpedo marmorata, UniProt P21564, C212S/E166A).
T1 sequence (P21564 1-805 E166A/C212S): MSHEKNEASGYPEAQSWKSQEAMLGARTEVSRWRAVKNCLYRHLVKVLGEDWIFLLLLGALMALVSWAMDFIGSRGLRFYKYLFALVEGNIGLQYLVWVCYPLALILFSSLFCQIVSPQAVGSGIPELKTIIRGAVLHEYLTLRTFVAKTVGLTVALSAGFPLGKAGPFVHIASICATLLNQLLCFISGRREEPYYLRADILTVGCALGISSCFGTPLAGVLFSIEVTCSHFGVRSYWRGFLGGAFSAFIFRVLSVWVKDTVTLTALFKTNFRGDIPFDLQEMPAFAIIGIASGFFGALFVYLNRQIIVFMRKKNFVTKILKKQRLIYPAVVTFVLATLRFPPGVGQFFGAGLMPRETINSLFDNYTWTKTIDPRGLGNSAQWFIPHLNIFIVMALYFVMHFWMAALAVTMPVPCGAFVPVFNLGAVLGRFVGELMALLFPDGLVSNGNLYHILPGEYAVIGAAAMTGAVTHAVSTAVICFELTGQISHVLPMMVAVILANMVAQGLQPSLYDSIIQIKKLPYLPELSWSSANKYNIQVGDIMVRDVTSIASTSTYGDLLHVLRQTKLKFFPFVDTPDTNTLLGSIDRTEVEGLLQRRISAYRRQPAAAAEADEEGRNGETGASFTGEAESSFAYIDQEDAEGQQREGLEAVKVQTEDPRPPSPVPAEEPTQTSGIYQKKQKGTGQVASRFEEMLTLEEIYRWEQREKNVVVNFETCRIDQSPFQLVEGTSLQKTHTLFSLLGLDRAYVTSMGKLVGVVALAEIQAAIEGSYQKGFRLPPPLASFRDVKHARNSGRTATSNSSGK
The assay is classed as cell-based. The settings on record: for IC50: read-out: Apparent affinity (K1/2). Put shortly: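 HEK293 cells expressed C212S-background CLC-0 mutants and were recorded 1–3 d post-transfection as inside-out patches in symmetrical 130 mM NaCl, 10 mM HEPES, pH 7.4. CPA, fatty acids or alkyl sulfates flowed continuously on the cytoplasmic side. C10–C12 compounds were diluted into bath solution from 10 mM DMSO stocks. Test steps ran from +80 to −160 mV after a +80 mV prepulse. Steady-state current was normalized to the mean of pre- and post-blocker controls, and a Langmuir K1/2 was taken at each voltage from ~4–6 patches.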

A further assay concerns the target T2, CLC-0 E166K mutant (Torpedo marmorata, UniProt P21564, C212S/E166K).
T2 sequence (P21564 1-805 E166K/C212S): T1 sequence (P21564 1-805 E166A/C212S) with A166K
Type of assay: cell-based. Particulars: for IC50: read-out: Apparent affinity (K1/2). Put shortly: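 CLC-0 mutants in the C212S background were transfected into HEK293 cells with lipofectamine and recorded 1–3 d later as excised inside-out patches. Both sides held 130 mM NaCl, 5 mM MgCl2, 10 mM HEPES and 1 mM EGTA, pH 7.4. CPA was perfused continuously onto the cytoplasmic face. Steady-state current over the last 10 ms was normalized to bracketing blocker-free controls and fitted to a Langmuir function for K1/2. Values are mean ± SEM of ~4–6 patches.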

Residue numbers refer to the chain shown, from its start. Like-named read-outs stand apart in the source and are kept apart here.

On to `CCCCCCCC(=O)O` [octanoate], for which the IC50 at CLC-0 E166A mutant (−40 mV) worked out at 64.3 ± 3.7 µM; at CLC-0 E166A mutant (−60 mV), 29.7 ± 1.4 µM; on CLC-0 E166A mutant (−80 mV), 15.7 ± 0.7 µM; at CLC-0 E166A mutant (−100 mV) it was 8.2 ± 0.2 µM; on CLC-0 E166A mutant (−120 mV), 4.7 ± 0.2 µM; on CLC-0 E166A mutant (−140 mV) it was 2.8 ± 0.2 µM. Also, the IC50 at CLC-0 E166A mutant (−160 mV) was determined as 1.9 ± 0.1 µM; on CLC-0 E166K mutant (−80 mV) it was 29200 ± 530 µM; on CLC-0 E166K mutant (−100 mV) it was 21600 ± 540 µM; on CLC-0 E166K mutant (−120 mV), 15400 ± 500 µM; at CLC-0 E166K mutant (−140 mV), 10600 ± 450 µM; at CLC-0 E166K mutant (−160 mV), 7240 ± 330 µM. For the same compound, the “K1/2 (range in words)” value on CLC-0 E166A mutant (−140 mV (Fig. 10 C)) was “low μM range”.

For the compound `O=C(O)COc1ccc(Cl)cc1` [CPA, p-chlorophenoxy acetate], the block of current was around 50% on CLC-0 E166A mutant (10 μM) and around 10% on CLC-0 E166K mutant (0.3 mM CPA, −160 mV). The compound further came in with an inhibition of current against CLC-0 E166A mutant (300 μM CPA, −160 mV) of around 95%. Also, the IC50 at CLC-0 E166A mutant (−40 mV) was 337 ± 19 µM; at CLC-0 E166A mutant (−60 mV), 162 ± 9 µM; on CLC-0 E166A mutant (−80 mV), 82 ± 4 µM; at CLC-0 E166A mutant (−100 mV), 46 ± 2 µM; on CLC-0 E166A mutant (−120 mV), 25 ± 2 µM; on CLC-0 E166A mutant (−140 mV), 15 ± 1 µM. The IC50 at CLC-0 E166A mutant (−160 mV) was 10 ± 1 µM; on CLC-0 E166K mutant (−80 mV) it was 21300 ± 900 µM; at CLC-0 E166K mutant (−100 mV) it was 15600 ± 700 µM; at CLC-0 E166K mutant (−120 mV) it was 11300 ± 500 µM; on CLC-0 E166K mutant (−140 mV), 7990 ± 350 µM; on CLC-0 E166K mutant (−160 mV) it was 5620 ± 270 µM. Besides, the “saturated value of 1/τ of current inhibition” value on CLC-0 E166A mutant (voltage step +80 to −160 mV) worked out at 1561 s⁻¹.
